The source of these data is ChEMBL document CHEMBL1157911, “A prodrug approach towards the development of tricyclic-based FBPase inhibitors” (Bioorg Med Chem Lett, 2010).

Molecules are shown by their SMILES. pIC50: −log10 of the molar value. In brackets after ≈: the same amount, converted by molar mass.

Data set [1] is described as follows: Solubility at pH 6.8. It is filed as physicochemical. To be noted: buffer. Put shortly: (§1)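 Solubility measured in Japanese Pharmacopoeia test fluids: first fluid (JP1, pH 1.2, simulating gastric conditions) and second fluid (JP2, pH 6.8, simulating intestinal conditions).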
The nature of data set [2]: Solubility at pH 1.2. It is filed as physicochemical. Conditions: buffer. Put shortly:
as §1

A short description of data set [3]: Inhibition of fructose-1,6-bisphosphatase in monkey hepatocytes assessed as glucose production. The format is cell-based. Conditions: Macaca mulatta, Hepatocyte.
In another data set the target is Cytochrome P450 3A4 (Homo sapiens, UniProt P08684). In words: Inhibition of CYP3A4. The format is ADME.
Chain of Cytochrome P450 3A4 (P08684 whole entry): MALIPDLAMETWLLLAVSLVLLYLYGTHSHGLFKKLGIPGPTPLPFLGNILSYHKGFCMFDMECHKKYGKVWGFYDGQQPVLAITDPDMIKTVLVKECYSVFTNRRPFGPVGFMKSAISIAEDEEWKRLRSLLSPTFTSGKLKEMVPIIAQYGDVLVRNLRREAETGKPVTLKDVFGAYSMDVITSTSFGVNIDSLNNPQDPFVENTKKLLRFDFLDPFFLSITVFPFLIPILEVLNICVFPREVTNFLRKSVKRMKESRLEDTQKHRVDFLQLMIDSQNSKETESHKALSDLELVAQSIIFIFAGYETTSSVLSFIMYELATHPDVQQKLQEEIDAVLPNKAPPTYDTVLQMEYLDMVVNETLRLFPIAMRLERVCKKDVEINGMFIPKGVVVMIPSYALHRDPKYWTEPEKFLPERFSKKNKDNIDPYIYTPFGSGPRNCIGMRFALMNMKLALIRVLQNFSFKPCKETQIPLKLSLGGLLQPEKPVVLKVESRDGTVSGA

As usually defined, the solubility is the dissolved amount per volume that the medium holds. By pIC50 is commonly meant the IC50 on a negative log10 scale, so that one unit is a factor of ten. With `Cc1ccncc1[C@@H]1CCO[P@](=O)(COc2cc(C)c(C)c3c2-c2ncsc2C3)O1` (racemic), the solubility in data set [1] is 81 µg/mL (≈ 183 µM); in data set [2], above 100 µg/mL. The negative-log IC50 (pIC50) is below 4.00 in data set [3] and 5.28 at Cytochrome P450 3A4.

With `CCOC(=O)[C@H](C)NP(=O)(COc1cc(C)c(C)c2c1-c1ncsc1C2)N[C@@H](C)C(=O)OCC`, the solubility was 66 µg/mL (≈ 130 µM) in data set [1] and 27 µg/mL (≈ 53 µM) in data set [2]. Besides, the values for the negative logarithm of the IC50 (pIC50) (in data set [3]; against Cytochrome P450 3A4) were 5.17 and 6.24, respectively.

`Cc1cc(OC[P@@]2(=O)OCC[C@@H](c3ccncc3)O2)c2c(c1C)Cc1scnc1-2` (racemic): the solubility stood at 51 µg/mL (≈ 119 µM) in data set [1] and 88 µg/mL (≈ 205 µM) in data set [2]. In data set [3], the pIC50 was 4.39.

Consider `COc1cccc([C@@H]2CCO[P@](=O)(COc3cc(C)c(C)c4c3-c3ncsc3C4)O2)c1` (racemic), for which the results for the solubility in data set [1] and in data set [2] were 0.8 µg/mL (≈ 1.75 µM) and 17 µg/mL (≈ 37.2 µM), respectively. The values for the negative logarithm of the IC50 (pIC50) (in data set [3]; on Cytochrome P450 3A4) were below 4.00 and 6.57, respectively.

As to `Cc1cc(OC[P@@]2(=O)OCC[C@@H](c3ccccn3)O2)c2c(c1C)Cc1scnc1-2` (racemic), the solubility stood at 73 µg/mL (≈ 170 µM) in data set [1] and 86 µg/mL (≈ 201 µM) in data set [2]. Besides, the pIC50 in data set [3] was 4.66; against Cytochrome P450 3A4, 5.08.

On to `COc1cccc([C@@H]2CCO[P@@](=O)(COc3cc(C)c(C)c4c3-c3ncsc3C4)O2)c1` (racemic), for which the solubility in data set [1] and in data set [2] was below 0.5 µg/mL throughout. Moreover, the pIC50 in data set [3] is below 4.00; at Cytochrome P450 3A4, 6.52.

On to `Cc1cc(OC[P@@]2(=O)OCC[C@@H](c3cccc(Cl)c3)O2)c2c(c1C)Cc1scnc1-2`, for which the solubility in data set [1] was below 0.5 µg/mL; in data set [2], 19 µg/mL (≈ 41.1 µM). Besides, the pIC50 in data set [3] was 4.82; at Cytochrome P450 3A4, 6.38.

Regarding `Cc1cc(OC[P@@]2(=O)OCC[C@@H](c3cccnc3C)O2)c2c(c1C)Cc1scnc1-2`, the solubility in data set [1] was found to be 84 µg/mL (≈ 190 µM); in data set [2], 88 µg/mL (≈ 199 µM). In addition, the pIC50 was 5.40 in data set [3] and 4.82 against Cytochrome P450 3A4.

For `Cc1cc(OC[P@]2(=O)OCC[C@@H](c3ccc(Cl)cc3)O2)c2c(c1C)Cc1scnc1-2` (racemic), the solubility in data set [1] and in data set [2] was below 0.5 µg/mL throughout. The negative logarithm of the IC50 (pIC50) in data set [3] was below 4.00; against Cytochrome P450 3A4 it was 6.14.

As to `Cc1cc(OC[P@]2(=O)OCC[C@H](c3cccnc3C)O2)c2c(c1C)Cc1scnc1-2` (racemic), the values for the solubility in data set [1] and in data set [2] were 83 µg/mL (≈ 188 µM) and 87 µg/mL (≈ 197 µM), respectively. The values for the negative-log IC50 (pIC50) (in data set [3]; against Cytochrome P450 3A4) were 4.96 and 5.24, respectively.

`Cc1cc(OC[P@]2(=O)OCC[C@@H](c3cccc(Cl)c3)O2)c2c(c1C)Cc1scnc1-2`: the solubility in data set [1] and in data set [2] was below 0.5 µg/mL throughout. In addition, the pIC50 in data set [3] was below 4.00; on Cytochrome P450 3A4, 5.57.

Turning to `Cc1cc(OC[P@@]2(=O)OCC[C@@H](c3cccnc3)O2)c2c(c1C)Cc1scnc1-2` (racemic), the solubility came to 84 µg/mL (≈ 196 µM) in data set [1] and 86 µg/mL (≈ 201 µM) in data set [2]. Moreover, the pIC50 in data set [3] is 5.06; against Cytochrome P450 3A4, 5.54.

In the case of `Cc1cc(OC[P@@]2(=O)OCC[C@@H](c3ccc(Cl)cc3)O2)c2c(c1C)Cc1scnc1-2` (racemic), the figures for the solubility in data set [1] and in data set [2] were below 0.5 µg/mL and 4.4 µg/mL (≈ 9.53 µM), respectively. Moreover, the negative logarithm of the IC50 (pIC50) in data set [3] was 4.18; at Cytochrome P450 3A4, 6.19.
